T cruzi inh = blocks replication of Trypanosoma cruzi; inhibition, % (no concentration beside the values); 300,000 compounds, 1.4% hits; T. cruzi beta-gal in NIH3T3, luminescence, 90 h;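 active means mean inhibition across valid replicates above about 55%, limit read from the data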;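 further: signal also drops with host cell toxicity which is not excluded here; higher percent means less beta-gal luminescence so fewer parasites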
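Assay system: NIH/3T3 fibroblasts plus reporter T. cruzi. Amount: NIH/3T3 cells, 5,000 per well. Buffer or medium: DMEM, 2% fetal bovine serum. Doses: compound pinned at 50 nL/well, DMSO. Schedule: ≥90 h infection period, 3 h prior cell attachment. Signal: luminescent β-galactosidase signal after 60 min lysis. Read-out: parasite load inhibition, %.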
Beta apoptosis = blocks beta cell apoptosis; INS-1E cytokine-induced death, ATP luminescence, 48 h; percent of positive-control rescue, neutral wells zero; protection from apoptosis, % (no concentration beside the values); 300,000 compounds, 0.8% hits; AID 435005;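 active means Every replicate reaches about 75%, or at least half do and their mean reaches it too, limit read from the data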;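 further: higher means more ATP so stronger rescue from cytokine killing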
HIF activator = HIF pathway transcriptional activation | activation, % at 7.5 µM (by protocol) | 300,000 compounds, 0.32% hits | AID 1910 | U2OS HRE-luciferase reporter, luminescence; normalized: DMSO 0%, desferrioxamine 100%;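 active means mean activation of at least 10% of the iron chelator positive control signal, with at least half of replicates also reaching 10%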
SKKanGAS inh = inhibitors of SKKanGAS S. pyogenes growth in kanamycin (SK-promoter or general growth effect) | 300,000 compounds, 1.3% hits | BacTiter-Glo, 6 h | inhibition, % at 7.5 µM;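 active means mean replicate score, as percent of positive control median, at least 50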;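 further: strain carries kanamycin resistance gene driven by streptokinase promoter and grows in 40 µg/ml kanamycin; loss of luminescence reflects streptokinase promoter inhibition or plain growth inhibition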
PfHsp90 set2 = inhibits growth of yeast expressing Plasmodium falciparum Hsp90. S. cerevisiae expressing PfHsp90, BacTiter-Glo ATP, 48 h; yeast lacking PDR1 and PDR3 efflux regulators. inhibition, % at 9.4 µM. 310,000 compounds, 0.32% hits;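 active means every replicate shows inhibition above about 80%, whatever the replicate mean, limit read from the data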
CSC inhib = cancer stem cell inhibition; cancer stem cell-like cells viability, luminescence; inhibition, % at 7.5 µM; 300,000 compounds, 1.1% hits; AID 2717; in the data active means inhibition above about 75%; tested in HMLE shEcad cells
Of the large screens only hits and unclear results are named; the others gave an inactive call. An excerpt weighted towards active compounds, which were near 3.6% of everything screened.

N#Cc1ccc(C(=O)NCC2CCCCC2)cc1	none
COCC(C)NC(=O)c1cc2c(ccc3ccccc32)oc1=O (stereo not drawn)	none
Cc1cc(=O)oc2cc(OCC(=O)OCC(=O)NC3CC3)ccc12	none
COc1ccc(C2=Nc3ccccc3C2(O)CCN2C(=O)c3ccccc3C2=O)cc1 (stereo not drawn)	none (no result: T cruzi inh, Beta apoptosis, HIF activator, SKKanGAS inh, CSC inhib)
C=CCNC(=O)/C(=C/c1cn(-c2ccccc2)nc1-c1cccc([N+](=O)[O-])c1)NC(=O)c1ccccc1	HIF activator 229.8
CC(C)(C)N(Cc1ccccc1)C(=O)COc1cccnc1[N+](=O)[O-]	SKKanGAS inh 51.7
O=C(CNC(=O)C(c1ccccc1)c1ccccc1)N/N=C/c1cccnc1	none
N#Cc1ccccc1OCCCN1CCC(Cc2ccccc2)CC1	HIF activator 45.2
O=C1N/C(=N/c2ccccn2)SC1Cc1ccccc1 (stereo not drawn)	none
Cc1oc2c(c1C(=O)c1ccccc1)C(=O)C(=O)c1ccccc1-2	Beta apoptosis 103.8, CSC inhib 98.2 (no result: PfHsp90 set2)
CC(=O)Nc1ccc(Cl)cc1C1COC(=O)C1=N (stereo not drawn)	none
CN(c1ccccc1)S(=O)(=O)c1ccc(C(=O)Nc2nnc(C3=COCCO3)o2)cc1	none
COc1cc([N+](=O)[O-])cc(/C=N/NC(=O)c2cc(-c3ccccc3)nc3ccccc23)c1O	Beta apoptosis 79.0, SKKanGAS inh 95.0
Cc1ccc2[nH]c(=O)c(C3C(C#N)=C(N)Oc4c3ccc3cccnc43)cc2c1 (stereo not drawn)	Beta apoptosis 91 (no result: PfHsp90 set2)
O=C(Cc1ccc(Cl)cc1)Nc1ccc2c(c1)C(=O)NC2=O	Beta apoptosis 119, CSC inhib 91
CC(C)CNS(=O)(=O)c1cc2c3c(c1)CCC(=O)N3CCC2	none
COc1ccc(-c2nnc(Nc3nc4c(OC)cccc4s3)o2)cc1	SKKanGAS inh 73.2, CSC inhib 81.3
CCCCCCC(=O)N(O)C1CC(=O)N(c2ccc(F)cc2)C1=O (stereo not drawn)	PfHsp90 set2 109.1
COc1cc(/C=C2/CCCC(C(=O)C(F)(F)F)=C2O)ccc1O	none
C[C@H](CO)N1C[C@H](C)[C@@H](CN(C)C(=O)Nc2ccc(C(F)(F)F)cc2)Oc2c(NC(=O)Nc3ccc(C(F)(F)F)cc3)cccc2C1=O	CSC inhib 106 (no result: T cruzi inh, HIF activator, SKKanGAS inh)
CCCc1[nH]nc2c1C(c1ccoc1)C(C#N)=C(N)O2 (stereo not drawn)	HIF activator 198.0
COc1cccc(/C=N/n2c(N)nc3ccccc32)c1OC	SKKanGAS inh 53.3
O=C(Nc1ccccc1)c1ccc2c(c1)CCN2S(=O)(=O)c1ccccc1	none
O=[N+]([O-])c1ccc(C2=NN(CCO)C(=Nc3ccc(OC(F)(F)F)cc3)SC2)cc1	CSC inhib 89
O=C(NC(c1ccc(Cl)cc1)c1cc(Cl)c2cccnc2c1O)c1cccnc1 (stereo not drawn)	T cruzi inh 58, Beta apoptosis 96, SKKanGAS inh 113, PfHsp90 set2 102, CSC inhib 113
CC1CCCCC12NC(=O)N(CC(=O)NCCc1ccc(S(N)(=O)=O)cc1)C2=O (stereo not drawn)	none (no result: T cruzi inh, HIF activator, SKKanGAS inh)
CCCCC(=O)NC(c1ccco1)c1c(O)ccc2ccccc12 (stereo not drawn)	none
CC(C)Cn1c2c(c(O)c(C(=O)Nc3ncccc3O)c1=O)CCCC2	SKKanGAS inh 89
N/C(=N\OC(=O)c1cccs1)c1ccc(Cl)cc1	HIF activator 12.1 (no result: Beta apoptosis, PfHsp90 set2)
CC(C)CN(C(=O)Cn1ccccc1=O)C1CCS(=O)(=O)C1 (stereo not drawn)	none (no result: T cruzi inh, HIF activator, SKKanGAS inh)
O=C(CC1C[C@H](C(=O)N2CCOCC2)[C@@]2(CCC3CCCC3)c3[nH]c4ccccc4c3CCN2C1=O)NCc1ccco1 (stereo partly drawn)	none (no result: T cruzi inh, HIF activator, SKKanGAS inh)
Cc1cccc(Nc2nc(N)c([N+](=O)[O-])c(N3CC(C)CC(C)C3)n2)c1 (stereo not drawn)	Beta apoptosis inconclusive, PfHsp90 set2 101, CSC inhib 105
N#C/C(=C\c1coc2ccc(O)cc2c1=O)C(=O)Nc1nc2ccccc2s1	none
COc1cc(/C=C2\CC/C(=C\c3cc(OC)c(O)c(OC)c3)C2=O)cc(OC)c1O	Beta apoptosis 89, CSC inhib 86 (no result: T cruzi inh, HIF activator, SKKanGAS inh)
Cn1c(=O)c2c(nc(OC3CCCCCC3)n2C)n(C)c1=O	none (no result: T cruzi inh, Beta apoptosis, HIF activator, SKKanGAS inh, CSC inhib)
CCOC(=O)c1sc2ncnc(N3CCN(C(=O)OCC)CC3)c2c1C	none (no result: CSC inhib)
CCNC1=C(Cl)C(=O)c2ccccc2C1=O	none
CCc1ccc(C(=O)N2CCC(c3nc4ccccc4s3)CC2)cc1	none
O=S(=O)(N/N=C1/CC(c2ccccc2)Oc2ccccc21)c1ccccc1 (stereo not drawn)	none (no result: T cruzi inh, Beta apoptosis, HIF activator, SKKanGAS inh, CSC inhib)
COc1ccccc1/C=C/C(=O)OCCCN(C)C	T cruzi inh 65.6

Compound activity deposited in PubChem BioAssay by Broad Institute.
